Test [1] deals with Raji. Nature of the test: Increase in ubiquitinated protein bax level in leukemia Raji B cells after 24 hrs. It is filed as functional, cell-based. The conditions noted are these: Homo sapiens. In a few lines: (§1)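 Raji B cells (RPMI, 10% FBS, 37 °C, 5% CO2) exposed to DMSO solvent or 25 μM compound for 4 or 24 h. Whole cell extracts immunoblotted with antibodies to IκB-α, p27, Bax and ubiquitin, with actin as loading control, and quantified by densitometry.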

The test system of test [2] is Raji. The test can be described thus: Induction of apoptosis in leukemia Raji B cells assessed as PARP1 ceavage after 24 hrs. It is filed as functional, cell-based. The conditions noted are these: Homo sapiens. A digest of the protocol: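 Raji B cells were treated with DMSO or 25 μM compound for 4 or 24 h. Whole cell extracts were immunoblotted with a polyclonal anti-PARP antibody to detect apoptosis-specific PARP cleavage, with densitometric quantification.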

The test system of test [3] is 20S proteasome (Oryctolagus cuniculus). Nature of the test: Inhibition of chymotrypsin like activity of 20S proteasome at 50 uM.
Test [4] concerns Raji. Nature of the test: Inhibition of chymotrypsin like activity of 20S proteasome in leukemia Raji B cells at 25 uM after 24 hrs. It counts as cell-based. The conditions noted are these: Homo sapiens. In a few lines:
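Raji B cells dosed at 25 μM for 4 or 24 h, then harvested and lysed. Whole cell extract (10 μg) incubated with Suc-Leu-Leu-Val-Tyr-AMC (40 μM) in 50 mM Tris-HCl pH 8 at 37 °C for 2.5 h. Released AMC read at ex 380/em 460 nm.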

The test system of test [5] is Raji. Nature of the test: Increase in ubiquitinated protein IkBalpha level in leukemia Raji B cells after 24 hrs. It is filed as functional, cell-based. The conditions noted are these: Homo sapiens. A digest of the protocol: as §1
The subject of test [6] is Raji. The test can be described thus: Increase in ubiquitinated protein p27 level in leukemia Raji B cells after 24 hrs. It counts as functional, cell-based. The settings on record: Homo sapiens. In a few lines: as §1
The test system of test [7] is Raji. The test can be described thus: Effect on apoptosis in leukemia Raji B cells assessed as increase in caspase 3 activation after 24 hrs. It counts as functional, Homo sapiens. A digest of the protocol: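 Raji B cells (RPMI, 10% FBS, 37 °C, 5% CO2) given 25 μM compound for 4 or 24 h, then harvested and lysed. Lysates incubated with Ac-DEVD-AMC (40 μM) for 2.5 h; caspase-3 activity read from fluorogenic substrate cleavage.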

Test [8] deals with Raji. Nature of the test: Increase in ubiquitinated protein bax level in leukemia Raji B cells after 4 hrs. It is filed as functional, Homo sapiens. The settings on record: for Activity: Homo sapiens, TDE = time-dependent effect. A digest of the protocol:
as §1

Test [9] relates to Raji. Nature of the test: Increase in ubiquitinated protein p27 level in leukemia Raji B cells after 4 hrs. It is filed as functional, Homo sapiens. The settings on record: for Activity: Homo sapiens, TDE = time-dependent effect. In a few lines: as §1
Test [10] deals with Raji. Nature of the test: Increase in cell death in leukemia Raji B cells at 25 um after 24 hrs. It is filed as functional, Homo sapiens. In a few lines: (§2)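 Raji B leukaemia cells grown in RPMI with 10% FBS, penicillin and streptomycin at 37 °C under 5% CO2. Treated with 25 μM compound or DMSO solvent for 24 h. Death scored by trypan blue dye exclusion: blue cells and cells with apoptotic morphology (shrinking, blebbing) on phase-contrast microscopy counted as dead.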

Test [11] deals with Raji. The test can be described thus: Increase in ubiquitinated protein IkBalpha level in leukemia Raji B cells after 4 hrs. It counts as functional, Homo sapiens. The settings on record: for Activity: Homo sapiens. In a few lines: as §1
For test [12], the system named is Raji. The test can be described thus: Inhibition of chymotrypsin like activity of 20S proteasome in leukemia Raji B cells at 25 uM after 4 hrs. It is filed as cell-based. The conditions noted are these: Homo sapiens. A digest of the protocol: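 Raji B cells treated with 25 μM compound for 4 h, then harvested and lysed. Whole-cell extract (10 μg) incubated with 40 μM Suc-Leu-Leu-Val-Tyr-AMC in 50 mM Tris-HCl pH 8 at 37 °C for 2.5 h. Free AMC read by fluorescence at 380 nm excitation and 460 nm emission.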

Test [13] is described as follows: Inhibition of chymotrypsin like activity of 20S proteasome. Also on record: species or system Homo sapiens. A digest of the protocol:
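Purified rabbit 20S proteasome (35 ng) incubated with the fluorogenic substrate Suc-Leu-Leu-Val-Tyr-AMC (40 μM), with or without compound. Chymotrypsin-like activity was read as substrate hydrolysis.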

For test [14], the system named is Raji. Nature of the test: Induction of cell death in leukemia Raji B cells at 25 uM after 24 hrs. It counts as functional, Homo sapiens. In a few lines:
as §2

The source made the active and inactive calls. No cut-off for these calls is given here.

With `CC(=O)Oc1cc(OC(C)=O)c2c(c1)O[C@H](c1cc(OC(C)=O)c(OC(C)=O)c(OC(C)=O)c1)[C@H](OC(=O)c1ccc(NC(=O)OC(C)(C)C)cc1)C2`, the outcome with Raji [1], in the test with Raji [2], in the test on Raji [5] and in the test on Raji [6] was Active. For the same molecule, the inhibition in test [3] was < 20%; with Raji [4] it was 65%. Also, the Fold change is 5.5 in the test on Raji [7]; 3.5 in the test with Raji [8]; 2.1 in the test with Raji [9]; 5 in the test on Raji [10]; 1.4 in the test on Raji [11].
Consider `CC(=O)Oc1cc(OC(C)=O)c2c(c1)O[C@H](c1cc(OC(C)=O)c(OC(C)=O)c(OC(C)=O)c1)[C@H](OC(=O)c1ccc(N)cc1)C2`, for which the outcome in the test on Raji [1], in the test with Raji [2], in the test on Raji [5] and with Raji [6] was Active. The inhibition in test [3] was < 20%; in the test with Raji [4] it was 39%. The Fold change in the test on Raji [7] amounted to 4.7; with Raji [8], 3.3; in the test with Raji [9], 2; in the test on Raji [10] it was 3.5. In addition, the result with Raji [11] was inactive.
As to `CC(=O)Oc1cc(OC(C)=O)c2c(c1)O[C@H](c1cc(OC(C)=O)c(OC(C)=O)c(OC(C)=O)c1)[C@H](OC(=O)c1cc(OC(C)=O)c(OC(C)=O)c(OC(C)=O)c1)C2`, the inhibition in test [3] is < 20%.
Consider `O=C(O[C@@H]1Cc2c(O)cc(O)cc2O[C@@H]1c1cc(O)c(O)c(O)c1)c1cc(O)c(O)c(O)c1` [EPIGALOCATECHIN GALLATE], for which the inhibition in the test on Raji [12] is 4%; in the test on Raji [4], 10%. For the same molecule, the IC50 in test [13] amounted to 200 nM.
With `Nc1ccc(C(=O)O[C@@H]2Cc3c(O)cc(O)cc3O[C@@H]2c2cc(O)c(O)c(O)c2)cc1`, the Activity in the test on Raji [14] is 10%; with Raji [8], “tde”; with Raji [9] it was “tde”; with Raji [11] (TDE = time-dependent effect), “tde”. In [13], this molecule registered a half-inhibitory concentration (IC50) of 840 nM.
With `CC(C)(C)OC(=O)Nc1ccc(C(=O)O[C@@H]2Cc3c(O)cc(O)cc3O[C@@H]2c2cc(O)c(O)c(O)c2)cc1`, the Activity in the test with Raji [14] was 10%; in the test on Raji [8], “tde”; with Raji [9] it was “tde”; in the test with Raji [11] (TDE = time-dependent effect), “tde”. For the same molecule, in [13], the IC50 came out at 3850 nM.

The values are drawn from ChEMBL document CHEMBL1149605, “A para-amino substituent on the D-ring of green tea polyphenol epigallocatechin-3-gallate as a novel proteasome inhibitor and cancer cell apoptosis inducer” (Bioorg Med Chem, 2007).
